Reference: ChEMBL document CHEMBL4261608, “Design, synthesis and anti-mycobacterial activity evaluation of benzofuran-isatin hybrids” (Eur J Med Chem, 2018)
Converted amounts (≈) assume the structure as drawn.

Columns and labels:
[1] = Cytotoxicity against African green monkey Vero cells after 72 hrs by MTT assay; assay type: cell-based; details: chlorocebus sabaeus
[2] = Selectivity index, ratio of CC50 for African green monkey Vero cells to MIC for Mycobacterium tuberculosis H37Rv; assay type: toxicity; details: read-out: Selectivity Index
Method in brief: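 SI calculated as CC50/MIC against H37Rv. Viability read by MTT, CC50 by Bliss analysis. MIC comes from the 7-day visual broth test.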

[3] = Tmax in ICR mouse at 25 mg/kg, po administered as single dose; assay type: ADME, organism-based; details: in vivo
Method in brief: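 SPF female ICR mice (20-25 g), 3 per group, given a single oral dose of 25 mg/kg as a suspension in 0.5% CMC. Blood drawn from the jugular vein at 0.25, 0.5, 1, 2, 4, 6, 8 and 24 h post-dose. AUC(0-inf), t1/2, Cmax and Tmax derived directly from the concentration-time data.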

[4] = tested on: Mycobacterium tuberculosis; test: Antimycobacterial activity against Mycobacterium tuberculosis H37Rv incubated for 7 days by rapid direct susceptibility test; assay type: functional; details: 168 h
Method in brief: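 Two-fold dilutions of compound mixed with MTB suspension holding 4×10^-3 mg cells (H37Rv, or MDR strain resistant to ethambutol, INH and RIF) in 48-well plates. Incubation at 37 °C in a wet box. Cells in each well observed by continuous visual high-magnification system, re-read 7 days later. MIC taken as lowest concentration inhibiting visible growth.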

Which results are given for `CO[C@H]1/C=C/O[C@@]2(C)Oc3c(C)c(O)c4c(O)c(c(/C=N/N5CCN(C)CC5)c(O)c4c3C2=O)NC(=O)/C(C)=C\C=C\[C@H](C)[C@H](O)[C@@H](C)[C@@H](O)[C@@H](C)[C@H](OC(C)=O)[C@@H]1C` [RIFAMPIN]?
CC50 at 72 h [1]: 512 µM; selectivity ratio [2]: 1024

For `CCOC(=O)c1c(-c2ccc(O)cc2)oc2ccc(O)c(CN3CCCCC3)c12`, which Tmax [3] is on record?
The Tmax was 3.46 h.

Which MIC [4] does the source give for `NNC(=O)c1ccncc1` [ISONIAZID] here?
Its MIC is 0.06 µg/mL (≈ 0.438 µM).

And the CC50 at 72 h [1]?
The CC50 at 72 h was 256 µM.

And the selectivity ratio [2]?
Its selectivity ratio is 4096.

For `CCOC(=O)c1c(-c2ccc(OC)cc2)oc2ccc(OCc3cn(CCN4C(=O)/C(=N/NC(N)=S)c5cc(OC)ccc54)nn3)cc12`, which Tmax [3] is on record?
The Tmax was 1.24 h.
